Reference: ChEMBL document CHEMBL3407479, “Structure-activity relationship for the oxadiazole class of antibiotics” (J Med Chem, 2015)
≈ marks a conversion by molar mass, not a printed value.

Experiments:
[1] = tested on: Staphylococcus aureus; experiment: Antibacterial activity against mecA-positive, methicillin/oxacillin/tetracycline-resistant and vancomycin/linezolid susceptible Staphylococcus aureus COL after 16 to 20 hrs by broth microdilution method; type: functional
[2] = tested on: Staphylococcus epidermidis; experiment: Antibacterial activity against Staphylococcus epidermidis ATCC 35547 after 16 to 20 hrs by broth microdilution method; type: functional
[3] = tested on: Staphylococcus haemolyticus; experiment: Antibacterial activity against Staphylococcus haemolyticus ATCC 29970 after 16 to 20 hrs by broth microdilution method; type: functional
[4] = tested on: Enterococcus faecalis; experiment: Antibacterial activity against vancomycin-resistant Enterococcus faecalis 99 clinical isolate after 16 to 20 hrs by broth microdilution method; type: functional
[5] = tested on: HepG2; experiment: Cytotoxicity against human HepG2 cells assessed as cell viability after 16 hrs by XTT assay; type: cell-based; details: HepG2, 16 h
Summary of the method: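 HepG2 cells were run in triplicate in an XTT viability assay. IC50 was derived from the concentration–response data.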

[6] = tested on: Streptococcus oralis; experiment: Antibacterial activity against Streptococcus oralis ATCC 9811 after 16 to 20 hrs by broth microdilution method; type: functional
[7] = tested on: Staphylococcus aureus; experiment: Antibacterial activity against mecA-positive, ciprofloxacin/gentamicin/oxacillin/penicillin/linezolid-resistant Staphylococcus aureus NRS120 after 16 to 20 hrs by broth microdilution method; type: functional
[8] = tested on: Enterococcus faecalis; experiment: Antibacterial activity against vancomycin-susceptible Enterococcus faecalis 201 clinical isolate after 16 to 20 hrs by broth microdilution method; type: functional
[9] = tested on: Bacillus cereus; experiment: Antibacterial activity against Bacillus cereus ATCC 13061 after 16 to 20 hrs by broth microdilution method; type: functional
[10] = tested on: Enterococcus faecium; experiment: Antibacterial activity against vancomycin-susceptible Enterococcus faecium 119-39A clinical isolate after 16 to 20 hrs by broth microdilution method; type: functional
[11] = tested on: Streptococcus pyogenes; experiment: Antibacterial activity against Streptococcus pyogenes ATCC 49399 after 16 to 20 hrs by broth microdilution method; type: functional
[12] = tested on: Staphylococcus aureus; experiment: Antibacterial activity against methicillin-sensitive Staphylococcus aureus ATCC 29213 after 16 to 20 hrs by broth microdilution method; type: functional
[13] = tested on: Enterococcus faecalis; experiment: Antibacterial activity against Enterococcus faecalis ATCC 29212 after 16 to 20 hrs by broth microdilution method; type: functional
[14] = tested on: Bacillus licheniformis; experiment: Antibacterial activity against Bacillus licheniformis ATCC 12759 after 16 to 20 hrs by broth microdilution method; type: functional
[15] = tested on: Staphylococcus aureus; experiment: Antibacterial activity against vancomycin/methicillin-resistant Staphylococcus aureus VRS1 clinical isolate after 16 to 20 hrs by broth microdilution method; type: functional
[16] = tested on: Enterococcus faecium; experiment: Antibacterial activity against vancomycin-resistant Enterococcus faecium 106 clinical isolate after 16 to 20 hrs by broth microdilution method
[17] = tested on: Enterococcus faecium; experiment: Antibacterial activity against Enterococcus faecium NCTC 7171 after 16 to 20 hrs by broth microdilution method; type: functional
[18] = tested on: Staphylococcus aureus; experiment: Antibacterial activity against mecA-positive, ciprofloxacin/gentamicin/oxacillin/penicillin/linezolid-resistant Staphylococcus aureus NRS119 after 16 to 20 hrs by broth microdilution method; type: functional
[19] = Plasma protein binding in human at 10 uM after 6 hrs by equilibrium dialysis assay; type: ADME, cell-free
[20] = tested on: Staphylococcus aureus; experiment: Antibacterial activity against vancomycin/methicillin-resistant Staphylococcus aureus VRS2 clinical isolate after 16 to 20 hrs by broth microdilution method; type: functional
[21] = tested on: Staphylococcus aureus; experiment: Antibacterial activity against mecA-positive, methicillin/oxacillin/tetracycline-resistant and vancomycin/linezolid susceptible Staphylococcus aureus ATCC 27660 after 16 to 20 hrs by broth microdilution method; type: functional
[22] = Plasma protein binding in human by equilibrium dialysis assay

SMILES	MIC [1]	MIC [2]	MIC [3]	MIC [4]	IC50 [5]	MIC [6]	MIC [7]	MIC [8]	MIC [9]	MIC [10]	MIC [11]	MIC [12]	MIC [13]	MIC [14]	MIC [15]	MIC [16]	MIC [17]	MIC [18]	PPB [19]	MIC [20]	further results
Fc1ccc(Oc2ccc(-c3noc(-c4n[nH]cc4Cl)n3)cc2)cc1	> 128 µg/mL	> 128 µg/mL	> 128 µg/mL	> 128 µg/mL	18.2 µg/mL (≈ 51 µM)	> 128 µg/mL	64 µg/mL (≈ 179 µM)	> 128 µg/mL	> 128 µg/mL	> 128 µg/mL	> 128 µg/mL	1 µg/mL (≈ 2.8 µM)	> 128 µg/mL	> 128 µg/mL	1 µg/mL (≈ 2.8 µM)	> 128 µg/mL	32 µg/mL (≈ 89.7 µM)	2 µg/mL (≈ 5.61 µM)	94.5%		
CC(C)Nc1c[nH]nc1-c1nc(-c2ccc(Oc3ccc(C(F)(F)F)cc3)cc2)no1	> 128 µg/mL	> 128 µg/mL	> 128 µg/mL	> 128 µg/mL	3.9 µg/mL (≈ 9.08 µM)	> 128 µg/mL	> 128 µg/mL	> 128 µg/mL	> 128 µg/mL	> 128 µg/mL	> 128 µg/mL	0.5 µg/mL (≈ 1.16 µM)	> 128 µg/mL	> 128 µg/mL	1 µg/mL (≈ 2.33 µM)	> 128 µg/mL	32 µg/mL (≈ 74.5 µM)	2 µg/mL (≈ 4.66 µM)	91.6%	4 µg/mL (≈ 9.32 µM)	MIC [21]: 0.5 µg/mL (≈ 1.16 µM)
CO[C@H]1/C=C/O[C@@]2(C)Oc3c(C)c(O)c4c(O)c(c(/C=N/N5CCN(C)CC5)c(O)c4c3C2=O)NC(=O)/C(C)=C\C=C\[C@H](C)[C@H](O)[C@@H](C)[C@@H](O)[C@@H](C)[C@H](OC(C)=O)[C@@H]1C [RIFAMPIN]																					fraction unbound [22]: < 0.09
C#Cc1c[nH]nc1-c1nc(-c2ccc(Oc3ccc(C(F)(F)F)cc3)cc2)no1	> 128 µg/mL	> 128 µg/mL	> 128 µg/mL	> 128 µg/mL	9.8 µg/mL (≈ 24.7 µM)	> 128 µg/mL	> 128 µg/mL	> 128 µg/mL	> 128 µg/mL	> 128 µg/mL	> 128 µg/mL	0.25 µg/mL (≈ 0.631 µM)	> 128 µg/mL	> 128 µg/mL	1 µg/mL (≈ 2.52 µM)	> 128 µg/mL	> 128 µg/mL	32 µg/mL (≈ 80.7 µM)	96.4%	0.5 µg/mL (≈ 1.26 µM)	MIC [21]: 0.5 µg/mL (≈ 1.26 µM)
Cc1onc(-c2ccccc2)c1C(=O)N[C@@H]1C(=O)N2[C@@H]1SC(C)(C)[C@@H]2C(=O)O [OXACILLIN]																					fraction unbound [22]: < 0.09
